From paper PMC3902791 (Molecular imaging and biology : MIB : the official …, 2012)
“Also recorded” adds a separate entry of the source.

Legend:
[1] = type: in vivo, rhesus macaques
Outline: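 Six rhesus macaques (3 female, 3 male), fasted overnight, under isoflurane anaesthesia, received test compound i.v. at 165.4 ± 28.5 MBq (21.8±5.9 MBq/kg) in 5 mL over 2 min. Venous samples (0.5 mL) were taken from the second saphenous cannula at 10, 20, 40, 60, 90 s and 2–180 min. Radioactivity in whole blood and plasma was gamma-counted and expressed as %ID/mL.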

[2] = Dynamic and whole-body PET imaging of pharmacokinetics and biodistribution; type: in vivo, rhesus macaques
Outline: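 ECAT HR+ scanner; 10-min transmission scan, then i.v. radiotracer (165.4 ± 28.5 MBq). Lower thorax to upper abdomen was imaged dynamically for 0–30 min in 2D mode, 29 frames (20×15 s, 5×1 min, 4×5 min). Three whole-body static scans followed at 40, 100 and 170 min (3-min transmission, 5-min emission, 4–5 beds). OSEM reconstruction with attenuation, scatter, random and dead-time correction. 3D VOIs gave organ %ID/g time–activity curves.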

rhesus macaques = experiment: Hematology and blood chemistry before and after PET imaging; type: in vivo
[3] = Humanized time-integrated activity coefficients; type: in vivo, rhesus macaques
Outline: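 Six rhesus macaques (3 female, 3 male) received the radiolabelled test compound intravenously, followed by whole-body PET/CT. Organ activity came from 3D VOIs drawn on PET images. Time–activity curves were fitted mono-exponentially, or by a linear fit of log activity for one animal with two scans. Coefficients were scaled by human/macaque whole-body-normalised organ mass ratios, using CT-derived macaque organ masses and the OLINDA/EXM 73.7-kg adult male model.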

[4] = Stability of radiochemical purity of the product; type: physicochemical; conditions: after completion of the synthesis
Outline: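 Final product was in 0.9% saline adjusted to pH 6–8 and sterile-filtered. Radiochemical purity was followed after end of synthesis by HPLC: Supelcogel C-610H column (30 cm × 7.8 mm), 20 mM aqueous phosphoric acid, 0.5 mL/min, UV and radioactivity detection.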

O=C(O)C[18F] [^18F-FACE, ^18F-fluoroacetate]
blood clearance half-time, fast phase ([1]; i.v., bi-exponential, fast phase between 3 and 18 min): 4 min | blood clearance half-time, slow phase ([1]; i.v., bi-exponential, slow phase until 180 min): 250 min | partition of radioactivity in the blood: plasma ([1]; stable throughout the study): 70% | partition of radioactivity in the blood: red blood cells ([1]; stable throughout the study): 30% | accumulation in the myocardium ([2]; PET): Some accumulation | accumulation or retention in the brain ([2]; PET): No significant accumulation or retention | uptake of radioactivity (free ^18F-fluoride) in bones / skeletal structures ([2]; PET, over 2 to 3 h post-injection): insignificant; also recorded: limited | radioactivity concentration in liver ([2]; at 5 min): 0.040 % ID/g | level of radioactivity in the blood ([2]; within 5 min after i.v. injection): 0.040±0.02 % ID/g | ALP (rhesus macaques; After 1–3 months): 134.0±58.2 IU/L | ALT (rhesus macaques; After 1–3 months): 30.5±8.5 IU/L | AST (rhesus macaques; After 1–3 months): 28.7±3.4 IU/L | Albumin (rhesus macaques; After 1–3 months): 3.4 ± 0.8 g/dL | BUN (rhesus macaques; After 1–3 months): 17.9 ± 4.9 mg/dL | Hb (rhesus macaques; After 1–3 months): 13.4 ± 0.4 g/dL | Hct (rhesus macaques; After 1–3 months): 42.4±2.0 % | Plt (rhesus macaques; After 1–3 months): 303.0±118.8 ×10^6/mL | RBC (rhesus macaques; After 1–3 months): 5.7±0.1 ×10^6/mL | Total bilirubin (rhesus macaques; After 1–3 months): 0.2 ± 0.1 mg/dL | Total protein (rhesus macaques; After 1–3 months): 6.1 ± 0.9 g/dL | WBC (rhesus macaques; After 1–3 months): 4.8±0.5 ×10^3/mL | ALP (rhesus macaques; After imaging): 169.4±61.3 IU/L | ALT (rhesus macaques; After imaging): 34.2±12.2 IU/L | AST (rhesus macaques; After imaging): 29.0±5.6 IU/L | Albumin (rhesus macaques; After imaging): 3.9 ± 0.8 g/dL | BUN (rhesus macaques; After imaging): 17.9 ± 4.6 mg/dL | Hb (rhesus macaques; After imaging): 13.1 ± 1.2 g/dL | Hct (rhesus macaques; After imaging): 41.4±2.5 % | Plt (rhesus macaques; After imaging): 328.1±54.2 ×10^6/mL | RBC (rhesus macaques; After imaging): 5.7±0.6 ×10^6/mL | Total bilirubin (rhesus macaques; After imaging): 0.3 ± 0.1 mg/dL | Total protein (rhesus macaques; After imaging): 7.0 ± 0.5 g/dL | WBC (rhesus macaques; After imaging): 6.8± 1.1 ×10^3/mL | changes in CBC, blood chemistry, liver enzymes, renal function (rhesus macaques; before vs after 3 h and 1–3 months): no statistically significant changes; also recorded: no significant changes in CBC, liver enzymes, or renal function | Humanized residence time, Gall bladder ([3]; All, Mean±SD): 0.011 ± 0.005 h | Humanized residence time, Heart ([3]; All, Mean±SD): 0.034 ± 0.017 h | Humanized residence time, Intestines ([3]; All, Mean±SD): 0.319 ± 0.134 h | Humanized residence time, Kidneys ([3]; All, Mean±SD): 0.044 ± 0.013 h | Humanized residence time, Liver ([3]; All, Mean±SD): 0.209 ± 0.171 h | Humanized residence time, Remainder of body ([3]; All, Mean±SD): 1.751 ± 0.363 h | Humanized residence time, Gall bladder ([3]; Female, Mean±SD): 0.016 ± 0.002 h | Humanized residence time, Heart ([3]; Female, Mean±SD): 0.024 ± 0.013 h | Humanized residence time, Kidneys ([3]; Female, Mean±SD): 0.041 ± 0.016 h | Humanized residence time, Liver ([3]; Female, Mean±SD): 0.132 ± 0.082 h | Humanized residence time, Remainder of body ([3]; Female, Mean±SD): 1.724 ± 0.549 h | Humanized residence time, Gall bladder ([3]; Male, Mean±SD): 0.007 ± 0.002 h | Humanized residence time, Heart ([3]; Male, Mean±SD): 0.043 ± 0.016 h | Humanized residence time, Intestines ([3]; Male, Mean±SD): 0.400 ± 0.154 h | Humanized residence time, Kidneys ([3]; Male, Mean±SD): 0.047 ± 0.012 h | Humanized residence time, Liver ([3]; Male, Mean±SD): 0.287 ± 0.220 h | Humanized residence time, Remainder of body ([3]; Male, Mean±SD): 1.778 ± 0.159 h | Humanized residence time, Gall bladder ([3]; animal 1, male): 0.006 h | Humanized residence time, Heart ([3]; animal 1, male): 0.048 h | Humanized residence time, Kidneys ([3]; animal 1, male): 0.061 h | Humanized residence time, Liver ([3]; animal 1, male): 0.505 h | Humanized residence time, Remainder of body ([3]; animal 1, male): 1.706 h | Humanized residence time, Intestines ([3]; animal 1, male, assigned in thirds to small, upper large, lower large intestine): 0.235 h | Humanized residence time, Gall bladder ([3]; animal 2, male): 0.009 h | Humanized residence time, Heart ([3]; animal 2, male): 0.057 h | Humanized residence time, Intestines ([3]; animal 2, male): 0.426 h | Humanized residence time, Kidneys ([3]; animal 2, male): 0.038 h | Humanized residence time, Liver ([3]; animal 2, male): 0.290 h | Humanized residence time, Remainder of body ([3]; animal 2, male): 1.668 h | Humanized residence time, Heart ([3]; animal 3, male): 0.025 h | Humanized residence time, Intestines ([3]; animal 3, male): 0.540 h | Humanized residence time, Kidneys ([3]; animal 3, male): 0.043 h | Humanized residence time, Liver ([3]; animal 3, male): 0.065 h | Humanized residence time, Remainder of body ([3]; animal 3, male): 1.960 h | Humanized residence time, Gall bladder ([3]; animal 4, female): 0.017 h | Humanized residence time, Heart ([3]; animal 4, female): 0.039 h | Humanized residence time, Intestines ([3]; animal 4, female): 0.261 h | Humanized residence time, Kidneys ([3]; animal 4, female): 0.032 h | Humanized residence time, Liver ([3]; animal 4, female): 0.226 h | Humanized residence time, Remainder of body ([3]; animal 4, female): 1.138 h | Humanized residence time, Gall bladder ([3]; animal 5, female): 0.014 h | Humanized residence time, Heart ([3]; animal 5, female): 0.016 h | Humanized residence time, Intestines ([3]; animal 5, female): 0.256 h | Humanized residence time, Kidneys ([3]; animal 5, female): 0.059 h | Humanized residence time, Liver ([3]; animal 5, female): 0.078 h | Humanized residence time, Remainder of body ([3]; animal 5, female): 1.804 h | Humanized residence time, Heart ([3]; animal 6, female): 0.017 h | Humanized residence time, Intestines ([3]; animal 6, female): 0.196 h | Humanized residence time, Kidneys ([3]; animal 6, female): 0.030 h | Humanized residence time, Liver ([3]; animal 6, female): 0.093 h | Humanized residence time, Remainder of body ([3]; animal 6, female): 2.228 h | time the product maintained its radiochemical purity [4]: more than 8 h
